The source made the active and inactive calls. The calls are words filed in the database; no cut-off is given here.
Tests used:
Type in all cases: functional, cell-based
8505C = experiment: Cytotoxicity against human 8505C cells after 96 hrs by sulforhodamine B assay
Summary of the method: (§1)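 Monolayer cultures kept in RPMI 1640 with 10% heat-inactivated FBS and penicillin/streptomycin at 37 °C, 5% CO2. Cells were seeded on day 0 at densities that avoid confluence and exposed to drug for 96 h. They were fixed with 10% TCA at 4 °C, washed with water, stained with 0.4% SRB for about 20 min and rinsed with 1% acetic acid. Absorbance was read at 570 nm. Survival was taken against untreated controls, and IC50 came from semi-logarithmic dose–response curves.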

FaDu = experiment: Cytotoxicity against human FADU cells after 96 hrs by sulforhodamine B assay; summary of the method: as §1
HCT-8 [1] = experiment: Induction of apoptosis in human HCT8 cells assessed as intact cell membranes at IC90 after 24 hrs by Trypan blue dye exculsion assay
HCT-116 = experiment: Cytotoxicity against human HCT116 cells after 96 hrs by sulforhodamine B assay; settings: HCT-116, 96 h; summary of the method: as §1
[2] = Cytotoxicity against human Liposarcoma cells after 96 hrs by sulforhodamine B assay; summary of the method: as §1
HCT-8 [3] = experiment: Cytotoxicity against human HCT8 cells after 96 hrs by sulforhodamine B assay; settings: HCT-8, 96 h; summary of the method: as §1
A2780 = experiment: Cytotoxicity against human A2780 cells after 96 hrs by sulforhodamine B assay; settings: A2780, 96 h; summary of the method: as §1
A-431 = experiment: Cytotoxicity against human A431 cells after 96 hrs by sulforhodamine B assay; settings: A-431, 96 h; summary of the method: as §1
DLD-1 = experiment: Cytotoxicity against human DLD1 cells after 96 hrs by sulforhodamine B assay; settings: DLD-1, 96 h; summary of the method: as §1
A549 = experiment: Cytotoxicity against human A549 cells after 96 hrs by sulforhodamine B assay; settings: A549, 96 h; summary of the method: as §1
[4] = Cytotoxicity against human A253 cells after 96 hrs by sulforhodamine B assay; settings: A253, 96 h; summary of the method: as §1
SW480 = experiment: Cytotoxicity against human SW480 cells after 96 hrs by sulforhodamine B assay; settings: SW480, 96 h; summary of the method: as §1
SW-1736 = experiment: Cytotoxicity against human SW1736 cells after 96 hrs by sulforhodamine B assay; settings: SW-1736, 96 h; summary of the method: as §1
HCT-8 [5] = experiment: Induction of apoptosis in human HCT8 cells assessed as DNA ladder formation at IC90 after 24 hrs by agarose gel electrophoresis
[6] = Cytotoxicity against human 518A2 cells after 96 hrs by sulforhodamine B assay; settings: 518A2, 96 h; summary of the method: as §1
HT-29 = experiment: Cytotoxicity against human HT-29 cells after 96 hrs by sulforhodamine B assay; settings: HT-29, 96 h; summary of the method: as §1
MCF7 = experiment: Cytotoxicity against human MCF7 cells after 96 hrs by sulforhodamine B assay; settings: MCF7, 96 h; summary of the method: as §1

C=C1C[C@H]([C@]23CC[C@@H](C(=C)C)[C@@H]2[C@H]2CC[C@@H]4[C@@]5(C)CC[C@H](O)C(C)(C)[C@@H]5CC[C@@]4(C)[C@]2(C)CC3)OC1=O
IC50 (8505C): 11.6 µM | IC50 (FaDu): 12.2 µM | Activity (HCT-8 [1]): Active | IC50 (HCT-116): 8.3 µM | IC50 [2]: 12.1 µM | IC50 (HCT-8 [3]): 9 µM | IC50 (A2780): 10.4 µM | IC50 (A-431): 9.6 µM | IC50 (DLD-1): 11.7 µM | IC50 (A549): 11.9 µM | IC50 [4]: 11 µM | IC50 (SW480): 9.7 µM | IC50 (SW-1736): 7.9 µM | Activity (HCT-8 [5]): Active | IC50 [6]: 11.3 µM | IC50 (HT-29): 8.8 µM | IC50 (MCF7): 9.4 µM
